Activity data for eight compounds are collected here from ChEMBL document CHEMBL4368872, “Synthesis and anticonvulsant activity of phenoxyacetyl derivatives of amines, including aminoalkanols and amino acids” (Medchemcomm, 2018).

Data set [1] has as its system Mus musculus. Nature of the data set: Anticonvulsant activity in CF-1 mouse model of subcutaneous pentylenetetrazole-induced seizure assessed as reduction in convulsions at 300 mg/kg, ip measured at 0.5 hrs post dose. Format: functional, organism-based. The procedure, abridged:
(§1)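 Mice dosed i.p., then given pentylenetetrazole 85 mg/kg in 0.9% NaCl s.c. into the posterior midline of the neck. Seizures watched for at least 30 min. Scored as protected / tested at 0.5 and 4 h.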

A short description of data set [2]: Neurotoxicity in CF-1 mouse at 100 mg/kg, ip measured after 1 hr by rotarod test. The format is toxicity, organism-based. The conditions noted are these: in vivo. The procedure, abridged: (§2)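 Mice dosed i.p. were placed on a 1 in. knurled rod turning at 6 rpm. Toxicity was scored as failure to keep balance for at least 1 min, i.e. falling off three or more times. Results are reported as animals showing toxicity / animals tested at each time point.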
(In general: The rotarod test checks motor coordination on a turning rod.)

In data set [3] the test system is Mus musculus. Nature of the data set: Anticonvulsant activity in CF-1 mouse model of subcutaneous pentylenetetrazole-induced seizure assessed as reduction in convulsions at 300 mg/kg, ip measured at 4 hrs post dose. Format: functional, organism-based. The procedure, abridged:
as §1

Data set [4] in a line: Neurotoxicity in CF-1 mouse at 300 mg/kg, ip measured after 4 hrs by rotarod test. To be noted: in vivo. Format: toxicity, organism-based. The procedure, abridged: as §2
For data set [5], the system named is Mus musculus. Nature of the data set: Anticonvulsant activity in CF-1 mouse model of maximal electroshock-induced seizure assessed as suppression of tonic hind limb extension at 30 mg/kg, ip measured at 0.5 hrs post dose. Format: functional, organism-based. The procedure, abridged:
(§3)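 Mice dosed i.p. and given maximal electroshock at 50 mA. Read-out is protection, reported as number protected / number tested at 0.25, 0.5, 1 and 4 h after dosing.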
(In the maximal electroshock model the usual endpoint is tonic extension of the hind limbs.)

Data set [6] in a line: Neurotoxicity in CF-1 mouse at 100 mg/kg, ip measured after 4 hrs by rotarod test. Format: toxicity, organism-based. The conditions noted are these: in vivo. The procedure, abridged:
as §2

For data set [7], the system named is Mus musculus. Nature of the data set: Anticonvulsant activity in CF-1 mouse model of subcutaneous pentylenetetrazole-induced seizure assessed as reduction in convulsions at 30 mg/kg, ip measured at 0.5 hrs post dose. Format: functional, organism-based. The procedure, abridged: as §1
Data set [8] relates to Mus musculus. Nature of the data set: Anticonvulsant activity in CF-1 mouse model of subcutaneous pentylenetetrazole-induced seizure assessed as reduction in convulsions at 100 mg/kg, ip measured at 4 hrs post dose. The format is functional, organism-based. The procedure, abridged: as §1
For data set [9], the system named is Mus musculus. Nature of the data set: Anticonvulsant activity in CF-1 mouse model of maximal electroshock-induced seizure assessed as suppression of tonic hind limb extension at 100 mg/kg, ip measured at 1 hr post dose. Format: functional, organism-based. The procedure, abridged: as §3
Data set [10] is described as follows: Neurotoxicity in CF-1 mouse at 30 mg/kg, ip measured after 4 hrs by rotarod test. The format is toxicity, organism-based. The conditions noted are these: in vivo. The procedure, abridged: as §2
A short description of data set [11]: Neurotoxicity in CF-1 mouse at 30 mg/kg, ip measured after 0.5 hrs by rotarod test. The format is toxicity, organism-based. The conditions noted are these: in vivo. The procedure, abridged: as §2
A short description of data set [12]: Neurotoxicity in CF-1 mouse at 100 mg/kg, ip measured after 0.25 hrs by rotarod test. The format is toxicity, organism-based. To be noted: in vivo. The procedure, abridged: as §2
The test system of data set [13] is Mus musculus. Nature of the data set: Anticonvulsant activity in CF-1 mouse model of subcutaneous pentylenetetrazole-induced seizure assessed as reduction in convulsions at 30 mg/kg, ip measured at 4 hrs post dose. The format is functional, organism-based. The procedure, abridged:
as §1

Data set [14] has as its system Mus musculus. Put plainly: Anticonvulsant activity in CF-1 mouse model of maximal electroshock-induced seizure assessed as suppression of tonic hind limb extension at 100 mg/kg, ip measured at 0.25 hrs post dose. Format: functional, organism-based. The procedure, abridged:
as §3

Data set [15] deals with Mus musculus. Nature of the data set: Anticonvulsant activity in CF-1 mouse model of maximal electroshock-induced seizure assessed as suppression of tonic hind limb extension at 100 mg/kg, ip measured at 0.5 hrs post dose. Format: functional, organism-based. The procedure, abridged:
as §3

The test system of data set [16] is Mus musculus. Put plainly: Anticonvulsant activity in CF-1 mouse model of maximal electroshock-induced seizure assessed as suppression of tonic hind limb extension at 100 mg/kg, ip measured at 4 hrs post dose. Format: functional, organism-based. The procedure, abridged:
as §3

The nature of data set [17]: Neurotoxicity in CF-1 mouse at 100 mg/kg, ip measured after 0.5 hrs by rotarod test. Format: toxicity, organism-based. The conditions noted are these: in vivo. The procedure, abridged:
as §2

Data set [18] relates to Mus musculus. Put plainly: Anticonvulsant activity in CF-1 mouse model of subcutaneous pentylenetetrazole-induced seizure assessed as reduction in convulsions at 100 mg/kg, ip measured at 0.5 hrs post dose. The format is functional, organism-based. The procedure, abridged:
as §1

Data set [19] relates to Mus musculus. Nature of the data set: Anticonvulsant activity in CF-1 mouse model of maximal electroshock-induced seizure assessed as suppression of tonic hind limb extension at 300 mg/kg, ip measured at 4 hrs post dose. Format: functional, organism-based. The procedure, abridged: as §3
In data set [20] the test system is Mus musculus. Put plainly: Anticonvulsant activity in CF-1 mouse model of maximal electroshock-induced seizure assessed as suppression of tonic hind limb extension at 30 mg/kg, ip measured at 4 hrs post dose. The format is functional, organism-based. The procedure, abridged:
as §3

For data set [21], the system named is Mus musculus. Put plainly: Anticonvulsant activity in CF-1 mouse model of maximal electroshock-induced seizure assessed as suppression of tonic hind limb extension at 300 mg/kg, ip measured at 0.5 hrs post dose. Format: functional, organism-based. The procedure, abridged: as §3
The nature of data set [22]: Neurotoxicity in CF-1 mouse at 300 mg/kg, ip measured after 0.5 hrs by rotarod test. Format: toxicity, organism-based. The conditions noted are these: in vivo. The procedure, abridged:
as §2

Activity calls are given as the source filed them. No cut-off for these calls is given here.

On to `CCC(NC(=O)COc1c(C)cc(C)cc1C)C(N)=O` (stereo not drawn), for which the result in [1], in [3], in [5], in [7], in data set [8] and in data set [9] was inactive. For the same compound, the result in data set [13], in [14], in [15], in data set [16], in [18] and in data set [19] was inactive. In addition, in data set [20], the outcome was inactive. The Activity result in [2], in data set [4], in data set [6], in [10], in data set [11] and in data set [12] was “Non-Toxic” each time. Besides, the Activity entry in data set [17] is “Non-Toxic”. The outcome in [21] was Active.
For the compound `Cc1cccc(C)c1OCC(=O)N[C@H](C)C(N)=O`, the result in data set [1], in data set [3], in [5], in data set [7], in data set [8] and in data set [9] was inactive. Besides, the result in data set [14], in data set [15], in data set [16], in [18], in data set [19] and in data set [20] was inactive. The Activity result in [4], in data set [6], in data set [10], in data set [11] and in [12] was “Non-Toxic” in each case. Moreover, the result in data set [21] was Active.
In the case of `Cc1cccc(C)c1OCC(=O)NC(C)C(=O)O` (stereo not drawn), the result in data set [1], in data set [3], in [5], in data set [7], in data set [8] and in data set [13] was inactive. The result in data set [15], in data set [16], in data set [18], in data set [19], in [20] and in data set [21] was inactive. The Activity result in data set [4], in [22], in data set [6], in [10], in [11] and in data set [17] was “Non-Toxic” each time.
For the compound `Cc1cccc(C)c1OCC(=O)NCCc1ccccc1`, the outcome in data set [1], in [3], in data set [5], in data set [7], in data set [8] and in [13] was inactive. The result in data set [15], in data set [16], in data set [18], in data set [19], in data set [20] and in data set [21] was inactive. In addition, the Activity result in [4], in data set [6], in data set [10], in data set [11] and in [17] was “Non-Toxic” each time.
On to `CCC(CO)NC(=O)COc1c(C)cc(C)cc1C` (stereo not drawn), for which the outcome in data set [1], in data set [3], in data set [5], in data set [7], in data set [8] and in data set [9] was inactive. The result in data set [13], in data set [14], in [15], in data set [16], in data set [18] and in data set [19] was inactive. Moreover, in data set [20], the result was inactive. Further, the Activity entry in [2], in data set [4], in data set [6], in data set [10], in [11] and in data set [12] was “Non-Toxic” in each case. Also, the result in data set [21] was Active.
`Cc1cccc(C)c1OCC(=O)N[C@@H](C)CO`: the result in data set [1], in [3], in [5], in data set [7], in [8] and in data set [13] was inactive. Further, the outcome in data set [15], in data set [16], in data set [18] and in [20] was inactive. Moreover, in [10], the Activity result was “Non-Toxic”. The outcome in data set [19] and in data set [21] was Active.
Take `Cc1cccc(C)c1OCC(=O)N[C@@H](C)C(=O)O`: the result in data set [1], in [3], in [5], in data set [7], in data set [8] and in [13] was inactive. For the same compound, the result in data set [15], in data set [16], in [18], in data set [19], in data set [20] and in [21] was inactive. Also, the Activity result in [4], in data set [22], in data set [6], in data set [10], in data set [11] and in data set [17] was “Non-Toxic” each time.
For `Cc1cc(C)c(OCC(=O)NCC(O)c2ccccc2)c(C)c1` (stereo not drawn), the result in data set [1], in data set [3], in data set [5], in data set [7], in [8] and in data set [13] was inactive. The outcome in data set [15], in [16], in data set [18], in [19], in data set [20] and in data set [21] was inactive. In addition, the Activity entry in [4] was “Non-Toxic”; in data set [22] it was “Toxic”; in [6], “Non-Toxic”; in data set [10], “Non-Toxic”; in data set [11] it was “Non-Toxic”; in [17], “Non-Toxic”.
